This note sets out measurements from ChEMBL document CHEMBL4004814, “In Vitro and in Vivo Evaluation of Fully Substituted (5-(3-Ethoxy-3-oxopropynyl)-4-(ethoxycarbonyl)-1,2,3-triazolyl-glycosides as Original Nucleoside Analogues to Circumvent Resistance in Myeloid Malignancies” (J Med Chem, 2017).

SMILES strings stand for the structures. Activity calls are given as the source filed them. The rule behind the calls is not given here.

What all share (type): functional, cell-based
The test system of one assay is K562. The assay can be described thus: Antileukemic activity against human K562 cells after 48 hrs by XTT assay. As to conditions: K562, 48 h. A digest of the protocol: (§1)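 XTT read-out of mitochondrial metabolism after 48 h incubation with compound (up to 10 µM in first screen). XTT reagent added to cells, formazan absorbance read at 490 nm. Each assay run in quadruplicate. IC50 derived; standard deviation reported. Resistant K562 line obtained by chronic imatinib exposure for 6 months.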

The next assay concerns SKM1-R. As to the kind of experiment: Induction of apoptosis in human SKM1-R cells assessed as caspase 3 cleavage at 10 uM by Western blot method. Background: Immunoblotting shows a protein as a band on a membrane.
A short description of assay [1]: Antiproliferative activity against human SKM1-R cells after 48 hrs by XTT assay. On the technique in general: Tetrazolium assays rely on reduction of a dye to a coloured formazan, in cell work by metabolically active cells.
The nature of assay [2]: Antiproliferative activity against human SKM1-S cells after 48 hrs by DAPI-staining-based flow cytometric method. A digest of the protocol: (§2)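 Flow cytometry of DAPI incorporation after 48 h incubation with compound; DL50 derived. SKM1 grown in RPMI with 10% FCS at 37°C, 5% CO2, with penicillin/streptomycin.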
On the technique in general: Flow cytometry measures light scatter and fluorescence of single cells or particles in a stream.

Assay [3] in a line: Antiproliferative activity against human SKM1-S cells after 48 hrs by XTT assay. A digest of the protocol:
as §1

A short description of assay [4]: Antiproliferative activity against human SKM1-R cells after 48 hrs by DAPI-staining-based flow cytometric method. A digest of the protocol:
as §2

The subject of the next assay is SKM1-S. The assay can be described thus: Induction of apoptosis in human SKM1-S cells assessed as caspase 3 cleavage at 1 uM by Western blot method.

Broadly, the IC50 is the point on the concentration scale where inhibition reaches its midpoint. The low end stands for inhibition by little substance, the high end for a need for much substance. In the assay on K562, `CCOC(=O)c1nnn([C@@H]2O[C@H](CO)[C@H]3OC(C)(C)O[C@H]32)c1I` registered an IC50 of more than 10000 nM.
As for `CCOC(=O)C#Cc1c(C(=O)OCC)nnn1[C@H]1O[C@@H](COC(C)=O)[C@H](OC(C)=O)[C@@H]1OC(C)=O`, inhibition in the assay on K562 was half-maximal at 200 nM (IC50).
The compound `CC(C)(C)OC(=O)C#Cc1c(C(=O)OC(C)(C)C)nnn1[C@@H]1O[C@H](CO)[C@H]2OC(C)(C)O[C@H]21` registered an IC50 in the assay on K562 of 1150 nM.
Still for that read-out and setting: as for `CCOC(=O)c1nnn([C@@H]2O[C@H](CO)[C@H]3OC(C)(C)O[C@H]32)c1C#Cc1ccc(F)cc1`, the figure is more than 10000 nM; as for `CCOC(=O)C#Cc1c(C(=O)OCC)nnn1[C@H]1C[C@H](OC(C)=O)[C@@H](COC(C)=O)O1`, 200 nM.
In the assay on K562, `CCOC(=O)C#Cc1c(C(=O)OCC)nnn1[C@@H]1O[C@H](COC)[C@@H](OC)[C@H]1OC` showed an IC50 of 800 nM.
Compound `CCOC(=O)C#Cc1c(C(=O)OCC)nnn1[C@@H]1O[C@H](COC(C)=O)[C@H](OC(C)=O)[C@H]1OC(C)=O` displayed an IC50 with K562 of 200 nM.
As for `CCOC(=O)C#Cc1c(C(=O)OCC)nnn1[C@@H]1O[C@H](COC)[C@H]2OC(C)(C)O[C@H]21`, the IC50 in the assay with K562 came to 550 nM.
`COC(=O)c1nnn([C@@H]2O[C@H](CO)[C@H]3OC(C)(C)O[C@H]32)c1I` came in with an IC50 in the assay with K562 of more than 10000 nM.
For `CC(=O)OC[C@H]1O[C@@H](n2nnc(C(=O)OC(C)(C)C)c2C#CC(=O)OC(C)(C)C)[C@H](OC(C)=O)[C@@H]1OC(C)=O`, half-maximal inhibition with K562 (IC50) was put at 2500 nM.
On the same count and under the same terms, as for `COC(=O)C#Cc1c(C(=O)OC)nnn1[C@@H]1O[C@H](CO)[C@H]2OC(C)(C)O[C@H]21`, the figure is 1450 nM; as for `CCOC(=O)C#Cc1c(C(=O)OCC)nnn1[C@@H]1O[C@H](COC(C)=O)[C@@H](OC(C)=O)[C@H]1OC(C)=O`, 700 nM; as for `CCCCCCCC#Cc1c(C(=O)OCC)nnn1[C@@H]1O[C@H](CO)[C@H]2OC(C)(C)O[C@H]21`, more than 10000 nM.
Still for that read-out and setting: the value for `CCOC(=O)c1nnn([C@@H]2O[C@H](COC(C)=O)[C@@H](OC(C)=O)[C@H]2OC(C)=O)c1I` was more than 10000 nM.
`COC(=O)C#Cc1c(C(=O)OC)nnn1[C@@H]1O[C@H](COC(C)=O)[C@H]2OC(C)(C)O[C@H]21` registered an IC50 with K562 of 150 nM.
In turn, `CCOC(=O)c1nnn([C@@H]2O[C@H](COC(C)=O)[C@@H](OC(C)=O)[C@H]2OC(C)=O)c1C(=O)c1ccc(C)cc1` had an IC50 in the assay on K562 of more than 10000 nM.
The term EC50 denotes the concentration that produces a half-maximal response. Read a low EC50 as a more potent agent. `Nc1ncn([C@@H]2O[C@H](CO)[C@@H](O)[C@H]2O)c(=O)n1` [AZACITIDINE]: in the assay with SKM1-R, the outcome was inactive. The IC50 in assay [1] is more than 10000 nM; in assay [3] it was 500 nM. For the same compound, the EC50 is 510 nM in assay [2] and more than 10000 nM in assay [4]. Besides, in the assay with SKM1-S, the outcome was Active.
Turning to `NC(=O)c1ncn([C@@H]2O[C@H](CO)[C@@H](O)[C@H]2O)c1N` [ACADESINE], the IC50 in the assay with K562 came out at 800000 nM.
In the assay on K562, `CCOC(=O)c1nnn([C@@H]2O[C@H](COC(C)=O)[C@@H](OC(C)=O)[C@H]2OC(C)=O)c1C(=O)c1ccco1` gave an IC50 of more than 10000 nM.
`CCOC(=O)c1nnn([C@@H]2O[C@H](COC(C)=O)[C@@H](OC(C)=O)[C@H]2OC(C)=O)c1C(=O)c1cccs1` registered an IC50 in the assay with K562 of more than 10000 nM.
`CCCC1(CCC)O[C@@H]2[C@H](O1)[C@@H](CO)O[C@H]2n1nnc(C(=O)OCC)c1C#CC(=O)OCC` displayed an IC50 with K562 of 150 nM.
`CCOC(=O)C#Cc1c(C(=O)OCC)nnn1[C@@H]1O[C@H](COC(C)=O)[C@H]2OC(C)(C)O[C@H]21` gave a half-inhibitory concentration (IC50) in the assay with K562 of 500 nM.
Take `CCOC(=O)C#Cc1c(C(=O)OCC)nnn1[C@@H]1O[C@H](CO)[C@H]2O[C@@](C)(c3ccccc3)O[C@H]21`: the IC50 in the assay on K562 was 500 nM.
Consider `CCOC(=O)c1nnn([C@@H]2O[C@H](COC(C)=O)[C@@H](OC(C)=O)[C@H]2OC(C)=O)c1-c1cccs1`, for which the IC50 in the assay with K562 was more than 10000 nM.
